This passage reports IC50 results from ChEMBL document CHEMBL1158120, “Cytotoxic oxygenated triterpenoid saponins from Symplocos chinensis” (J Nat Prod, 2006).

Holding throughout (type): functional, cell-based
In one test the test system is BGC-823. Put plainly: Cytotoxicity against human BGC-823 cells by MTT assay. The method in brief:
(§1)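 MTT read-out of tumour-cell viability. IC50 values in µM are reported as means of three independent experiments.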

Another test concerns A2780. As to the kind of experiment: Cytotoxicity against human A2780 cells by MTT assay. The method in brief:
as §1

For a further test, the system named is A549. As to the kind of experiment: Cytotoxicity against human A549 cells by MTT assay. The method in brief:
as §1

For another test, the system named is Bel-7402. As to the kind of experiment: Cytotoxicity against human Bel-7402 cells by MTT assay. The method in brief: as §1
The test system of the next test is HCT-8. Put plainly: Cytotoxicity against human HCT8 cells by MTT assay. The method in brief:
as §1

In the case of `COC(=O)[C@H]1O[C@@H](O[C@H]2CC[C@]3(C)[C@H]4CC=C5[C@@H]6CC(C)(C)[C@@H](OC(=O)/C=C(/C)CCC=C(C)C)[C@H](OC(=O)c7ccccc7)[C@]6(CO)[C@H](O)[C@H](O)[C@@]5(C)[C@]4(C)CC[C@H]3C2(C)C)[C@H](O[C@@H]2O[C@H](CO)[C@@H](O)[C@H](O)[C@H]2O)[C@@H](OC(C)=O)[C@@H]1O[C@@H]1O[C@@H](CO)[C@H](O)[C@H]1O` [SYMPLOCOSOSIDE K], the half-maximal inhibitory concentration (IC50) in the test with BGC-823 was greater than 10 µM; in the test with A2780, 0.8 µM; with A549, 4 µM; in the test on Bel-7402 it was 5.1 µM; in the test on HCT-8, 2.4 µM.
For `CC(=O)O[C@@H]1[C@@H](O[C@@H]2O[C@H](CO)[C@@H](O)[C@H](O)[C@H]2O)[C@H](O[C@H]2CC[C@]3(C)[C@H]4CC=C5[C@@H]6CC(C)(C)[C@@H](OC(=O)/C=C(\C)CCC=C(C)C)[C@H](OC(=O)C(C)C)[C@]6(CO)[C@H](O)[C@H](O)[C@@]5(C)[C@]4(C)CC[C@H]3C2(C)C)O[C@H](C(=O)O)[C@H]1O[C@@H]1O[C@@H](CO)[C@H](O)[C@H]1O` [SYMPLOCOSOSIDE M], in that order: greater than 10 µM, 2.3 µM, greater than 10 µM, 3.8 µM and 2.7 µM.
In the same order, the values of `CC1(C)C[C@H](O)[C@]2(CO)[C@H](O)[C@H](O)[C@]3(C)C(=CC[C@@H]4[C@@]5(C)CC[C@H](O)C(C)(C)[C@@H]5CC[C@]43C)[C@@H]2C1` are greater than 10 µM, greater than 10 µM, greater than 10 µM, greater than 10 µM and greater than 10 µM.
Take `CC(=O)O[C@@H]1[C@@H](O[C@@H]2O[C@H](CO)[C@@H](O)[C@H](O)[C@H]2O)[C@H](O[C@H]2CC[C@]3(C)[C@H]4CC=C5[C@@H]6CC(C)(C)C[C@H](OC(=O)/C=C(/C)CCC=C(C)C)[C@]6(CO)[C@H](O)[C@H](O)[C@@]5(C)[C@]4(C)CC[C@H]3C2(C)C)O[C@H](C(=O)O)[C@H]1O[C@@H]1O[C@@H](CO)[C@H](O)[C@H]1O` [SYMPLOCOSOSIDE O]: the half-maximal inhibitory concentration (IC50) was greater than 10 µM with BGC-823; greater than 10 µM in the test on A2780; greater than 10 µM in the test with A549; 2.4 µM in the test with Bel-7402; 1.7 µM with HCT-8.
With `CC(C)=CCC/C(C)=C\C(=O)O[C@H]1[C@H](OC(=O)C(C)C)[C@]2(CO)[C@H](O)[C@H](O)[C@]3(C)C(=CC[C@@H]4[C@@]5(C)CC[C@H](O)C(C)(C)[C@@H]5CC[C@]43C)[C@@H]2CC1(C)C`, the IC50 with BGC-823, with A2780, in the test on A549, in the test with Bel-7402 and with HCT-8 was greater than 10 µM throughout.
On to `CC1(C)C[C@H]2C3=CC[C@@H]4[C@@]5(C)CC[C@H](O)C(C)(C)[C@@H]5CC[C@@]4(C)[C@]3(C)[C@@H](O)[C@@H](O)[C@@]2(CO)[C@@H](O)[C@@H]1O` [R1-barrigenol], for which the concentration for half-maximal inhibition (IC50) in the test with BGC-823, with A2780, in the test on A549, with Bel-7402 and in the test with HCT-8 was greater than 10 µM throughout.
`CCC(C)C(=O)O[C@H]1[C@H](OC(=O)/C=C(/C)CCC=C(C)C)C(C)(C)C[C@H]2C3=CC[C@@H]4[C@@]5(C)CC[C@H](O[C@@H]6O[C@H](C(=O)O)[C@@H](O)[C@H](O)[C@H]6O[C@@H]6O[C@H](CO)[C@@H](O)[C@H](O)[C@H]6O)C(C)(C)[C@@H]5CC[C@@]4(C)[C@]3(C)[C@@H](O)[C@@H](O)[C@]21CO` (some centres undefined) [SYMPLOCOSOSIDE R]: the IC50 was greater than 10 µM in the test with BGC-823; 1.9 µM with A2780; greater than 10 µM in the test on A549; 4.1 µM in the test with Bel-7402; 4.4 µM with HCT-8.
Take `COc1cccc2c1C(=O)c1c(O)c3c(c(O)c1C2=O)C[C@@](O)(C(=O)CO)C[C@@H]3O[C@H]1C[C@H](N)[C@H](O)[C@H](C)O1` [DOXORUBICIN]: the 50% inhibitory concentration (IC50) in the test on BGC-823 came to 1 µM; with A2780, 0.1 µM; with Bel-7402 it was 1 µM; with HCT-8, 0.8 µM.
